Reference: ChEMBL document CHEMBL1123477, “Phenethyl ester derivative analogues of the C-terminal tetrapeptide of gastrin as potent gastrin antagonists” (J Med Chem, 1986)
Active and inactive are the calls of the source. The calls are words filed in the database; no cut-off is given here. Where a SMILES comes first, the peptide text is derived from it. The star is where a group is joined. Boc = CC(C)(C)OC(=O)*

What was measured:
[1] = test system: Rattus norvegicus; assay: Compound was evaluated for the antagonist activity (ED50) against gastrin-induced acid secretion in the anesthetized rat.; assay type: functional
Outline: (§1)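 Urethane-anaesthetized rats (ip) with the stomach continuously perfused at 30 °C with propionate-succinate solution. Cumulative pH was recorded over time as the index of acid secretion. Compound in alkaline aqueous solution was given as an iv bolus together with (Leu15)-human gastrin I, usually 80 pmol. H+ output, taken from the stimulated minus basal trace, was expressed as % inhibition relative to gastrin alone.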

[2] = Compound was evaluated for the inhibition of [125 I](Nle12)HG-13 binding to isolated gastric mucosa cells.; design: species or system Oryctolagus cuniculus; conditions: in the assay text read “(Nle11)” for “(Nle12)”
Outline: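 Dispersed rabbit fundic mucosal cells (collagenase/EDTA digestion, mixed population with about 45% parietal cells) were incubated in Hepes-buffered Earle's medium with 0.2% BSA, pH 7.4. Incubation was 30 min at 37 °C with 20 pM mono-iodinated (Nle11)-HG-13 (chloramine T labelling) plus varied peptide concentrations. Nonsaturable binding was defined with 1 × 10^-6 M unlabeled (Nle11)-HG-13.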

[3] = test system: Rattus norvegicus; assay: Compound was evaluated for the antagonist activity (ED50) against gastrin-induced acid secretion in the anesthetized rat; Inactive; assay type: functional, organism-based; outline: as §1

| Compound | ED50 [1] | IC50 [2] | ED50 [3] |
| --- | --- | --- | --- |
| CC(C)C[C@H](NC[C@H](Cc1c[nH]c2ccccc12)NC(=O)OC(C)(C)C)C(=O)N[C@@H](CC(=O)O)C(=O)OCCc1ccccc1 | 1 mg/kg | – | – |
| CC(C)C[C@H](NC(=O)[C@H](Cc1c[nH]c2ccccc12)NC(=O)OC(C)(C)C)C(=O)N[C@@H](CC(=O)O)C(=O)N[C@@H](Cc1ccccc1)C(N)=O (Boc-WLDF-NH2) | – | 500 nM | – |
| CC(C)C[C@H](NC(=O)[C@@H](Cc1c[nH]c2ccccc12)NC(=O)CCNC(=O)OC(C)(C)C)C(=O)N[C@H](CC(=O)O)C(=O)OCCc1ccccc1 | 0.04 mg/kg | 75 nM | – |
| CC(C)C[C@H](NC[C@H](Cc1c[nH]c2ccccc12)NC(=O)OC(C)(C)C)C(=O)N[C@@H](CC(=O)O)C(=O)OCCc1ccc(F)cc1 | 0.1 mg/kg | – | – |
| CC(C)C[C@H](NC(=O)[C@H](Cc1c[nH]c2ccccc12)NC(=O)OC(C)(C)C)C(=O)N[C@@H](CC(=O)O)C(=O)OCCc1ccccc1C(F)(F)F | 1.5 mg/kg | – | – |
| CC(C)C[C@H](NC(=O)[C@H](Cc1c[nH]c2ccccc12)NC(=O)OC(C)(C)C)C(=O)N[C@@H](CC(=O)O)C(=O)OCCc1ccc(F)cc1 | 0.08 mg/kg | – | – |
| CC(C)C[C@H](NC(=O)[C@H](Cc1c[nH]c2ccccc12)NC(=O)CCNC(=O)OC(C)(C)C)C(=O)N[C@@H](CC(=O)O)C(=O)OCCc1ccc(F)cc1 | 0.02 mg/kg | – | – |
| CC(C)C[C@H](NC(=O)[C@H](Cc1c[nH]c2ccccc12)NC(=O)CCNC(=O)OC(C)(C)C)C(=O)N[C@H](CC(=O)O)C(=O)OCCc1ccccc1 | 0.08 mg/kg | – | – |
| CC(C)C[C@H](NC(=O)[C@H](Cc1c[nH]c2ccccc12)NC(=O)OC(C)(C)C)C(=O)N[C@@H](CC(=O)O)C(=O)OCCc1ccccc1F | 0.1 mg/kg | – | – |
| CC(C)C[C@H](NC(=O)[C@H](Cc1c[nH]c2ccccc12)NC(=O)OC(C)(C)C)C(=O)N[C@@H](CC(=O)O)C(=O)OCCc1ccccc1 | 0.1 mg/kg | 750 nM | – |
| CC(C)C[C@H](NC(=O)[C@H](Cc1c[nH]c2ccccc12)NC(=O)OC(C)(C)C)C(=O)N[C@@H](CC(=O)O)C(=O)OCCc1cccc(C(F)(F)F)c1 | > 1 mg/kg | – | – |
| CC(C)C[C@H](NC(=O)[C@@H](Cc1c[nH]c2ccccc12)NC(=O)CCNC(=O)OC(C)(C)C)C(=O)N[C@H](CC(=O)O)C(=O)NC(Cc1ccccc1)C(N)=O (some centres not stated) | – | 50 nM | – |
| CC(C)C[C@@H](NC(=O)[C@H](Cc1c[nH]c2ccccc12)NC(=O)OC(C)(C)C)C(=O)N[C@H](CC(=O)OCCc1ccc(F)cc1)C(=O)O | – | – | inactive |
| CC(C)C[C@H](NC(=O)OC(C)(C)C)C(=O)N[C@@H](CC(=O)O)C(=O)OCCc1ccccc1 | – | – | inactive |
| CC(C)C[C@H](NC(=O)[C@@H](Cc1c[nH]c2ccccc12)NC(=O)OC(C)(C)C)C(=O)N[C@@H](CC(=O)O)C(=O)OCCc1ccccc1 | 0.8 mg/kg | – | – |
